{"source": "paper PMC6944734", "about": "(Alzheimer's & Dementia : Translational Research & Clinical …, 2019)", "tested_on": "primary mouse neuronal cultures", "test": "Synaptic recordings", "assay_type": "cell-based", "settings": "compared with the control", "procedure,_shortened": "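Primary neurons from E18 mouse embryos plated at 10 K per well on coverslips. At DIV 11–13, sister coverslips from the same pups were treated 24 or 72 h before recording with DMSO (n = 4), γ-secretase inhibitor DAPT (n = 5) or test compound (n = 4), and all recorded the same day. Spontaneous miniature events analysed for frequency, interevent interval, amplitude and decay. Access resistance 2–14 MΩ.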", "data": [{"smiles": "C[C@H](NC(=O)Cc1cc(F)cc(F)c1)C(=O)N[C@H](C(=O)OC(C)(C)C)c1ccccc1", "note": "[difluorphenacetyl-alanyl phenylglycine t-butyl ester]", "values": [{"measurement": "Single quantum (amplitudes below 20 pA) and multiquantal (~35–45 pA) releases", "value": "significantly more"}]}]}
